Experimental data from ChEMBL document CHEMBL4049390, “Combination of amino acid/dipeptide with ligustrazine-betulinic acid as antitumor agents” (Eur J Med Chem, 2017).
The source made the active and inactive calls. The calls are words filed in the database; no cut-off is given here.

How the values were obtained:
A549 [1] = assay: Potency index, ratio of cisplatin IC50 to compound IC50 for human A549 cells; type: functional
In short: (§1)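 Ratios were calculated from MTT IC50 values (72 h exposure, A490 read-out, n = 3). Potency index = cisplatin IC50 / compound IC50. Therapeutic index = MDCK IC50 / tumour-line IC50.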

BGC-823 = assay: Antiproliferative activity against human BGC823 cells after 72 hrs by MTT assay; type: functional, cell-based; details: BGC-823, 72 h
In short: (§2)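 MTT assay. Log-phase cells were seeded at 3×10^3 cells/well and left overnight, then exposed to serial dilutions of compound (DMSO solutions) for 72 h in RPMI 1640 with 10% heat-inactivated FBS at 37 °C, 5% CO2. MTT (5 mg/mL, 20 µL) was added for 4 h at 37 °C and the formazan dissolved in DMSO. A490 was read. % inhibition = (1 − sample OD/control OD)×100; IC50 is the 50% growth-inhibition concentration. Triplicates, n = 3 independent experiments.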

HepG2 [2] = assay: Induction of apoptosis in human HepG2 cells assessed as late apoptotic cells at 2 uM after 72 hrs by Annexin-V-FITC/propidium iodide staining based flow cytometry (reference value: 2.6%); type: functional
HepG2 [3] = assay: Induction of apoptosis in human HepG2 cells assessed as disruption of mitochondrial membrane potential by measuring mean fluorescence intensity at 3 uM after 72 hrs by Rh123 staining based flow cytometry (reference value: 26410); type: functional
HepG2 [4] = assay: Induction of apoptosis in human HepG2 cells assessed as early apoptotic cells at 2 uM after 72 hrs by Annexin-V-FITC/propidium iodide staining based flow cytometry (reference value: 3.7%); type: functional
HepG2 [5] = assay: Induction of apoptosis in human HepG2 cells assessed as formation of apoptotic bodies after 72 hrs by DAPI staining based fluorescent microscopic method; type: functional, cell-based
In short: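 HepG2 cells were plated at 4×10^3 cells/well in six-well plates and grown 12 h, then treated at 1.5, 3 or 6 µM for 72 h. Cells were washed in PBS, fixed in 4% paraformaldehyde and stained with 1 mg/mL DAPI for 1 min in the dark. Nuclei were viewed by fluorescence microscopy at 200×.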

HepG2 [6] = assay: Induction of apoptosis in human HepG2 cells assessed as early apoptotic cells at 4 uM after 72 hrs by Annexin-V-FITC/propidium iodide staining based flow cytometry (reference value: 3.7%); type: functional
HepG2 [7] = assay: Antiproliferative activity against human HepG2 cells after 72 hrs by MTT assay; type: functional, cell-based; details: HepG2, 72 h; in short: as §2
HepG2 [8] = assay: Induction of apoptosis in human HepG2 cells assessed as viable cells at 2 uM after 72 hrs by Annexin-V-FITC/propidium iodide staining based flow cytometry (reference value: 93.2%); type: functional; details: HepG2, 72 h, read-out: Activity
HepG2 [9] = assay: Induction of apoptosis in human HepG2 cells assessed as necrotic cells at 4 uM after 72 hrs by Annexin-V-FITC/propidium iodide staining based flow cytometry (reference value: 0.5%); type: functional
HepG2 [10] = assay: Induction of apoptosis in human HepG2 cells assessed as disruption of mitochondrial membrane potential by measuring mean fluorescence intensity after 72 hrs by Rh123 staining based flow cytometry; type: functional, cell-based
In short: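 Mitochondrial potential: HepG2 cells (1×10^5/well, 6-well) were grown 24 h, then exposed at 2, 3 or 4 µM for 72 h. Cells were trypsinised, washed in cold PBS and loaded with 10 µg/mL rhodamine 123 for 30 min at 37 °C. After washing, flow cytometry was run (ex 488/em 530 nm); the read-out is mean fluorescence intensity.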

HepG2 [11] = assay: Induction of apoptosis in human HepG2 cells after 72 hrs by Annexin-V-FITC/propidium iodide staining based flow cytometry; type: functional, cell-based
HepG2 [12] = assay: Induction of apoptosis in human HepG2 cells assessed as increase in intracellular calcium level by measuring mean fluorescence intensity at 4 uM after 72 hrs by Fluo-3AM dye based flow cytometry (reference value: 1992); type: functional
In short: (§3)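 HepG2 cells at 1×10^5 cells/well were grown 24 h, then treated with compound for 72 h. Cells were harvested, washed in cold PBS and resuspended in HBSS containing 10 µM Fluo-3 AM for 30 min at 37 °C in the dark. Flow cytometry used 488 nm excitation; the read-out was mean fluorescence intensity against an untreated control.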

HeLa [13] = assay: Antiproliferative activity against human HeLa cells after 72 hrs by MTT assay; type: functional, cell-based; in short: as §2
HepG2 [14] = assay: Potency index, ratio of cisplatin IC50 to compound IC50 for human HepG2 cells; type: functional; in short: as §1
HepG2 [15] = assay: Induction of apoptosis in human HepG2 cells assessed as nuclear condensation at 6 uM after 72 hrs by Giemsa staining based fluorescent microscopic method; type: functional, cell-based
In short: (§4)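 HepG2 cells were seeded at 4×10^3 cells/well in 6-well plates overnight, then treated at 1.5, 3 or 6 µM for 72 h. Cells were washed in PBS, fixed in cold methanol, stained with 6% Giemsa for 5 min, rinsed with water and dried. Morphology was examined microscopically at 200×, with apoptotic cells marked in representative fields.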

HT-29 [16] = assay: Potency index, ratio of cisplatin IC50 to compound IC50 for human HT-29 cells; type: functional; in short: as §1
HepG2 [17] = assay: Induction of apoptosis in human HepG2 cells assessed as necrotic cells at 2 uM after 72 hrs by Annexin-V-FITC/propidium iodide staining based flow cytometry (reference value: 0.5%); type: functional
A549 [18] = assay: Antiproliferative activity against human A549 cells after 72 hrs by MTT assay; type: functional, cell-based; details: A549, 72 h; in short: as §2
HepG2 [19] = assay: Induction of apoptosis in human HepG2 cells assessed as increase in intracellular calcium level by measuring mean fluorescence intensity at 2 uM after 72 hrs by Fluo-3AM dye based flow cytometry (reference value: 1992); type: functional; in short: as §3
HeLa [20] = assay: Potency index, ratio of cisplatin IC50 to compound IC50 for human HeLa cells; type: functional; in short: as §1
HepG2 [21] = assay: Induction of apoptosis in human HepG2 cells assessed as disruption of mitochondrial membrane potential by measuring mean fluorescence intensity at 2 uM after 72 hrs by Rh123 staining based flow cytometry (reference value: 26410); type: functional
HepG2 [22] = assay: Induction of apoptosis in human HepG2 cells assessed as cell shrinkage at 1.5 uM after 72 hrs by Giemsa staining based fluorescent microscopic method; type: functional; in short: as §4
HepG2 [23] = assay: Induction of apoptosis in human HepG2 cells assessed as increase in intracellular calcium level by measuring mean fluorescence intensity at 3 uM after 72 hrs by Fluo-3AM dye based flow cytometry (reference value: 1992); type: functional; in short: as §3
HepG2 [24] = assay: Induction of apoptosis in human HepG2 cells assessed as late apoptotic cells at 3 uM after 72 hrs by Annexin-V-FITC/propidium iodide staining based flow cytometry (reference value: 2.6%); type: functional
HepG2 [25] = assay: Induction of apoptosis in human HepG2 cells assessed as late apoptotic cells at 4 uM after 72 hrs by Annexin-V-FITC/propidium iodide staining based flow cytometry (reference value: 2.6%); type: functional
HepG2 [26] = assay: Induction of apoptosis in human HepG2 cells assessed as disruption of mitochondrial membrane potential by measuring mean fluorescence intensity at 4 uM after 72 hrs by Rh123 staining based flow cytometry (reference value: 26410); type: functional
MDCK = assay: Antiproliferative activity against MDCK cells after 72 hrs by MTT assay; type: cell-based; details: Canis lupus familiaris; in short: as §2
HT-29 [27] = assay: Antiproliferative activity against human HT-29 cells after 72 hrs by MTT assay; type: functional, cell-based; details: HT-29, 72 h; in short: as §2

C=C(C)[C@@H]1CC[C@]2(C(=O)OCc3nc(C)c(C)nc3C)CC[C@]3(C)[C@H](CC[C@@H]4[C@@]5(C)CC[C@H](OC(=O)[C@H](C)NC(=O)CNC)C(C)(C)[C@@H]5CC[C@]43C)[C@@H]12
Ratio IC50 (A549 [1]): 2 | IC50 (BGC-823): 1790 nM | Activity (HepG2 [2]): 4.8% | Flu intensity (HepG2 [3]): 5411 | Activity (HepG2 [4]): 6.1% | Activity (HepG2 [5]): Dose-dependent effect | Activity (HepG2 [6]): 29.9% | IC50 (HepG2 [7]): 3090 nM | viability at 2 µM (HepG2 [8]): 88% | Activity (HepG2 [9]): 1% | Activity (HepG2 [10]): Dose-dependent effect | Activity (HepG2 [11]): Dose-dependent effect | Flu intensity (HepG2 [12]): 6353 | IC50 (HeLa [13]): 1740 nM | Ratio IC50 (HepG2 [14]): 2 | Activity (HepG2 [15]): Active | Ratio IC50 (HT-29 [16]): 2 | Activity (HepG2 [17]): 1.1% | IC50 (A549 [18]): 3250 nM | Flu intensity (HepG2 [19]): 2743 | Ratio IC50 (HeLa [20]): 2 | Flu intensity (HepG2 [21]): 6416 | Activity (HepG2 [22]): Active | Flu intensity (HepG2 [23]): 3760 | Activity (HepG2 [24]): 6.5% | Activity (HepG2 [25]): 6.9% | Flu intensity (HepG2 [26]): 2147 | IC50 (MDCK): 10800 nM | IC50 (HT-29 [27]): 1700 nM
